# Article PMC5709104 (Haematologica, 2017)
# “Also recorded” adds a separate entry of the source.
# How the values were obtained:
# [1] = system: MOLM13 cells; assay: Viable cell number and apoptosis by flow cytometry; format: cell-based, human
# In short: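 Viable cell number and apoptosis in MOLM13 cells measured by flow cytometry. Single-agent runs used vehicle (0.1% DMSO) or varying doses of test compound for 48 h or 72 h. Combination runs used vehicle (0.2% DMSO), 1 μM cytarabine, test compound (10 or 50 nM) or both, for 48 h. Student's t-test against cytarabine-treated cells.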
# [2] = system: resistant cells; conditions: cited from earlier work
# [3] = system: AXL; conditions: cited from earlier work
# [4] = system: refractory or relapse AML; conditions: single agent; cited from earlier work
# [5] = molecular target: MER (Homo sapiens, UniProt Q12866); assay: Cell-based tyrosine kinase inhibition assay; conditions: recombinant kinase expressing Ba/F3 cells, 48 hr
# MER, sequence (Q12866 21-999): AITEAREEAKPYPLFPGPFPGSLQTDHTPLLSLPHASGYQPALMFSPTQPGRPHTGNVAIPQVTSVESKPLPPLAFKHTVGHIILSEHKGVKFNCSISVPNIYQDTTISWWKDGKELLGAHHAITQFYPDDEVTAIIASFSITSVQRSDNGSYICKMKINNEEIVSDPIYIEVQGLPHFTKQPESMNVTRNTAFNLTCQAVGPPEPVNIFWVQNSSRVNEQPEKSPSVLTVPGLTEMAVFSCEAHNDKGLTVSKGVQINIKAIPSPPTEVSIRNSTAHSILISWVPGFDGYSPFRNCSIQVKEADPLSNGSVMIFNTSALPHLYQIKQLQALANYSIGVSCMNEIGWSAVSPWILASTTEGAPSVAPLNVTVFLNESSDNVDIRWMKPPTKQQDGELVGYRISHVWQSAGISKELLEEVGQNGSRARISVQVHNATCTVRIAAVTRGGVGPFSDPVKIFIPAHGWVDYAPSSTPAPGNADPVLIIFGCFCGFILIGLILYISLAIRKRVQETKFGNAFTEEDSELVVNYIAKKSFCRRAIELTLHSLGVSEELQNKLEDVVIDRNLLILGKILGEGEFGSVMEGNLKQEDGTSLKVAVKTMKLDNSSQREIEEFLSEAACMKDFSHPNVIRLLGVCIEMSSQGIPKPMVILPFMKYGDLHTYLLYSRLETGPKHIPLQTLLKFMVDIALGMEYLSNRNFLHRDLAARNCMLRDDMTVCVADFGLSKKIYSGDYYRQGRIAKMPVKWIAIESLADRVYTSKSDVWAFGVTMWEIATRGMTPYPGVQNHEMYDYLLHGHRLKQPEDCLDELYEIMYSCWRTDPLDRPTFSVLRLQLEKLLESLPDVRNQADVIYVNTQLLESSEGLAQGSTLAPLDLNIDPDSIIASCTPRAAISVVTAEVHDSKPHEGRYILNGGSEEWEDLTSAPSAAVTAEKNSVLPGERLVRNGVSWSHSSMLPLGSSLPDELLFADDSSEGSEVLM
# [6] = molecular target: FLT3 (Homo sapiens, UniProt P36888); assay: Cell-based tyrosine kinase inhibition assay; conditions: recombinant kinase expressing Ba/F3 cells, 48 hr
# FLT3, sequence (P36888 27-993): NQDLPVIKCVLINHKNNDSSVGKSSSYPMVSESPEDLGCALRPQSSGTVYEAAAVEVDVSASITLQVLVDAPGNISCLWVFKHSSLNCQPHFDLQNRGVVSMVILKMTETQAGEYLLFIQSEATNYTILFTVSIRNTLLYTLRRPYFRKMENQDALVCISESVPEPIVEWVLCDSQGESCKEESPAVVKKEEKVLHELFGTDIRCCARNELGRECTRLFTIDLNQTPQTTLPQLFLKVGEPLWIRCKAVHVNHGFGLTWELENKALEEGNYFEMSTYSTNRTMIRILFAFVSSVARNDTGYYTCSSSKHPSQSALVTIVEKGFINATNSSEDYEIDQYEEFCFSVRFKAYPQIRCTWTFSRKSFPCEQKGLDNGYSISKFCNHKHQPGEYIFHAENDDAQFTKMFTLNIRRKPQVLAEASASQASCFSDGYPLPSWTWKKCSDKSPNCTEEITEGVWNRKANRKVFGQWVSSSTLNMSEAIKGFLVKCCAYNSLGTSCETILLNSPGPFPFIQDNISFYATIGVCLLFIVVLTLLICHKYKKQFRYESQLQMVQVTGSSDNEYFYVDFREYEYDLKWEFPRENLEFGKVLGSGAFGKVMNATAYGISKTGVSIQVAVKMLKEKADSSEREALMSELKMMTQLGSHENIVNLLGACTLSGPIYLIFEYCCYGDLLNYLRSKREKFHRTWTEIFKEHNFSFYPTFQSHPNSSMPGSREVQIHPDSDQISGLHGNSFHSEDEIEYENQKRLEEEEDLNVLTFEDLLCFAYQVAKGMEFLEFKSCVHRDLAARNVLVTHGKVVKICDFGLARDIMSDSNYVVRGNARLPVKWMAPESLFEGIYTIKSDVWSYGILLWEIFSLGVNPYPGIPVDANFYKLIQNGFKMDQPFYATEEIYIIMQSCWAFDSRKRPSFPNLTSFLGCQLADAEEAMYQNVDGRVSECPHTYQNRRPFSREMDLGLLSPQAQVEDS
# [7] = system: MV4;11 cells; assay: Viable cell number and apoptosis by flow cytometry; format: cell-based; conditions: 10 nM, 48 hours
# In short: (§1)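 MV4;11 and OCI-AML3 cells incubated 48 h with vehicle (0.1% DMSO) or varying doses of test compound. Viable cell number and apoptosis measured by flow cytometry.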
# [8] = system: OCI-AML3 cells; assay: Viable cell number and apoptosis by flow cytometry; format: cell-based; conditions: varying doses, 48 hours, OCI-AML3 (FLT3 WT)
# In short: as §1
# [9] = system: HL60 cells; assay: Viable cell number and apoptosis by flow cytometry; format: cell-based; conditions: FLT3 WT HL60, data not shown
# [10] = system: MOLM13 cells in co-culture with MSC; assay: In vitro co-culture system with MSC, viability by flow cytometry; format: cell-based, human; conditions: 50 nM, 72 hours
# In short: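 MOLM13 cells grown in monoculture or co-cultured with bone marrow-derived mesenchymal stromal cells (patient-derived, IRB-approved). Treated 72 h with vehicle or test compound. Viable cells measured by flow cytometry.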
# [11] = system: MOLM13 control shRNA (GFP) cells; assay: Viability and apoptosis by flow cytometry, control shRNA cells; format: cell-based, human; conditions: 10 nM, 48 hours
# In short: (§2)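 MOLM13 cells carrying control shRNA (GFP target) or p53 shRNA incubated 48 h with varying doses of test compound. Viability and apoptosis measured by flow cytometry. p53 knockdown checked by immunoblot densitometry against tubulin. Student's t-test against GFP control.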
# [12] = system: MOLM13 p53 shRNA cells; assay: Viability and apoptosis by flow cytometry, p53 knockdown cells; format: cell-based, human; conditions: 10 nM, 48 hours
# In short: as §2
# [13] = system: MOLM13 cells; assay: DNA synthesis and cell cycle assay; format: cell-based, human; conditions: 24 hours
# In short: (§3)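 MOLM13 and MV4;11 cells exposed to vehicle or varying doses of test compound for 24 h. Cell cycle status assessed by FX Cycle Violet DNA staining and DNA synthesis by EdU incorporation (Click-It EdU kit), both read by flow cytometry. Student's t-test against vehicle-treated cells.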
# [14] = system: MV4;11 cells; assay: DNA synthesis and cell cycle assay; format: cell-based; conditions: 24 hours
# In short: as §3
# [15] = system: MOLM13, MV4:11, OCI-AML3, and HL60 cells; assay: Trypan blue staining of cells collected for RPPA; format: cell-based; conditions: all other cases (vehicle or ONO-7475, 24 hours; MOLM13, MV4:11, OCI-AML3, HL60)
# [16] = system: MOLM13 cells; assay: Reverse phase protein analysis; format: cell-based, human; conditions: RPPA, 10 nM, 50 nM or 100 nM, 24 hours, at least 2-fold
# [17] = system: OCI-AML3; assay: Reverse phase protein analysis; format: cell-based; conditions: RPPA, 24 hours, FLT3 WT OCI-AML3
# [18] = system: HL60; assay: Reverse phase protein analysis; format: cell-based; conditions: RPPA, 24 hours, FLT3 WT HL60
# [19] = system: PLK1; assay: Immunoblot analysis; format: cell-based; conditions: 50 nM or 100 nM, 24 hours, MOLM13 and MV4;11
# In short: (§4)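 MOLM13 and MV4;11 cells incubated 24 h with vehicle or varying doses of test compound, then lysed. Total protein separated by SDS-PAGE and immunoblotted, with infrared imaging detection. Densitometry ratios taken to tubulin loading control, or to the total protein for phospho-proteins.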
# [20] = system: RB phosphorylation; assay: Immunoblot analysis; format: cell-based; conditions: even at the lowest dose, 24 hours, MOLM13 and MV4;11
# In short: as §4
# [21] = system: AXL; assay: Immunoblot analysis; format: cell-based; conditions: even at the lowest dose, 24 hours, MOLM13 and MV4;11
# In short: as §4
# [22] = system: Cyclin B1; assay: Immunoblot analysis; format: cell-based; conditions: 10 nM, 24 hours, MOLM13 and MV4;11
# In short: as §4
# [23] = system: CDK1; assay: Immunoblot analysis; format: cell-based; conditions: 10 nM, 24 hours, MOLM13 and MV4;11
# In short: as §4
# [24] = system: ERK phosphorylation; assay: Immunoblot analysis; format: cell-based; conditions: 10 nM, 24 hours, MOLM13
# In short: as §4
# [25] = system: MCL-1; assay: Immunoblot analysis; format: cell-based; conditions: 24 hours
# In short: as §4
# [26] = system: FLT3 phosphorylation; assay: Immunoblot analysis; format: cell-based; conditions: 10 nM
# In short: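 MOLM13 and MV4;11 cells exposed to vehicle or test compound, lysed, total protein resolved by SDS-PAGE, immunoblotted for FLT3 phosphorylation, with infrared imaging detection. Tubulin as loading control.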
# [27] = system: phosphorylation of S6; assay: Immunoblot analysis; format: cell-based; conditions: 24 hours, MOLM13
# In short: as §4
# [28] = system: p38 phosphorylation; assay: Immunoblot analysis; format: cell-based; conditions: 24 hours, MOLM13; due to reduction of total p38
# In short: as §4
# [29] = system: PLK-1 mRNA; assay: qRT-PCR gene expression analysis; format: cell-based; conditions: 24 hours; for reduction of PLK-1 mRNA relative to B2M: MOLM13
# In short: (§5)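 MOLM13 and MV4;11 cells incubated 24 h with vehicle or varying doses of test compound. Total RNA extracted and reverse transcribed. PLK-1, CDK1 and CCNB1 transcripts quantified by TaqMan qRT-PCR and normalized to B2M.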
# [30] = system: CDK1 mRNA; assay: qRT-PCR gene expression analysis; format: cell-based; conditions: 10 nM, 24 hours, MOLM13 and MV4;11
# In short: as §5
# [31] = system: CCNB1 mRNA; assay: qRT-PCR gene expression analysis; format: cell-based; conditions: 10 nM, 24 hours, MOLM13 and MV4;11
# In short: as §5
# [32] = system: AXL mRNA; assay: qRT-PCR gene expression analysis; format: cell-based; conditions: 24 hours
# [33] = system: MOLM13 luc/gfp cells; assay: Human AML murine xenograft model; format: in vivo, NSG mice
# In short: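 MOLM13 cells lentivirally transduced with firefly luciferase/copGFP, injected into NSG mice. Control feed for one week, then control feed or feed containing 0.004% (~6 mg/kg daily; N=5 per group) or 0.013% (~20 mg/kg daily; N=9 control, N=10 treated) test compound. Leukemic burden by weekly IVIS imaging. Sternum (BM) and liver from moribund mice examined by H&E.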
compound,measurement,setting,value
"Nc1ccn([C@@H]2O[C@H](CO)[C@@H](O)[C@@H]2O)c(=O)n1 [AraC, Cytarabine, reference compound]","viable cell numbers and apoptosis, single agent","[1]; 1 μM AraC alone, 48 hours, MOLM13",effective
Nc1nc(Nc2ccc3c(c2)CC[C@@H](N2CCCC2)CC3)nn1-c1cc2c(nn1)-c1ccccc1CCC2 [BGB324],sensitisation to a combination of decitabine and vorinostat,[2],could sensitize resistant cells
"CCc1nc(C(N)=O)c(Nc2ccc(N3CCC(N4CCN(C)CC4)CC3)c(OC)c2)nc1NC1CCOCC1 [Gilteritinib, gilteritinib]",IC50,[3],0.7 nM
same,patients achieving some response,[4],40%
same,patients exhibiting inhibition of FLT3 phosphorylation,[4],90%
same,tolerability,[4],well tolerated
COc1cc2nccc(Oc3ccc(NC(=O)c4cc5c(n(-c6ccccc6)c4=O)CCCC5=O)nc3)c2cc1OC [ONO-7475],IC50,[5],1 nM
same,IC50,[6],147 nM
same,apoptosis,"[1]; 10 nM, 48 hours, MOLM13",induced apoptosis
same,reduction of cell viability,"[1]; 10 nM, 48 hours, MOLM13",> 50%
same,cells becoming apoptotic,"[1]; 10 nM, 72 hours, MOLM13",> 70%
same,viable cells,"[1]; 10 nM, 72 hours, MOLM13 monoculture",nearly eliminated all viable MOLM13 cells
same,"viable cell numbers and apoptosis, single agent","[1]; ONO-7475 alone (10nM or 50 nM), 48 hours, MOLM13",effective
same,apoptosis,[7],induced apoptosis
same,reduction of cell viability,[7],> 50%
same,apoptosis,[8],did not induce apoptosis
same,viable cell number,[8],slightly reduced
same,sensitivity to drug,[9],resistant
same,protection of AML cells by MSC from the inhibitor,[10],abrogated most of this effect
same,apoptosis,[11],without inducing apoptosis
same,reduction of viability,[11],~ 55%
same,apoptosis,[12],~ 20%
same,reduction of viability,[12],> 70%
same,suppression of DNA synthesis,[13]; 5 nM,> 2 fold
same,cell cycle status,[13],potently induced G0/G1 arrest
same,suppression of DNA synthesis,[14]; 5 nM,> 2 fold
same,cell cycle status,[14],potently induced G0/G1 arrest
same,viable cells (Trypan blue),[15],> 95%
same,Proteins increased in MOLM13 cells by ONO-7475,[16],H2AX (phospho; pS140)
same,"change (i.e., 2-fold) in the level of protein",[17],no significant change
same,"change (i.e., 2-fold) in the level of protein",[18],no significant change
same,PLK1 protein,[19],"Little, if any, PLK1 was detected"
same,RB phosphorylation,[20],blocked RB phosphorylation
same,AXL protein,[21],induced AXL
same,Cyclin B1 protein,[22],potently suppressed
same,CDK1 protein,[23],potently suppressed
same,reduction of ERK phosphorylation,[24],~ 50%
same,suppression of MCL-1,"[25]; 10 nM, MOLM13",> 80%
same,reduction of MCL-1,"[25]; 100 nM, MV4;11",50%
same,p-FLT3,[26]; MOLM13,greatly reduced
same,p-FLT3,[26]; MV4;11,nearly eliminated
same,phosphorylation of S6,[27],inhibited the phosphorylation of S6
same,p38 phosphorylation,[28],p38 phosphorylation was reduced
same,suppression of PLK-1 mRNA compared with MOLM13,"[29]; 10 nM and 50 nM, MV4;11",more potently suppressed
same,reduction of PLK-1 mRNA relative to B2M,[29]; 10 nM,~ 60%
same,reduction of PLK-1 mRNA relative to B2M,[29]; 50 nM,~ 80%
same,reduction of CDK1 mRNA relative to B2M,[30],at least 60%
same,reduction of CCNB1 mRNA relative to B2M,[31],at least 60%
same,increase of AXL mRNA relative to B2M,"[32]; 10 nM, MOLM13 and MV4;11",~ 3.5 fold
same,increase of AXL mRNA relative to B2M,"[32]; 50 nM, MOLM13",> 6 fold
same,increase of AXL mRNA relative to B2M,"[32]; 50 nM, MV4;11",> 8 fold
same,mice with reduced leukemic burden compared to control (IVIS imaging),"[33]; 0.004% ONO-7475 feed, Day 14",three out of five
same,leukemia infiltration in the liver (H&E),[33]; 0.013% ONO-7475 feed,"little, if any, AML cells in the liver; also recorded: minimal presence of MOLM13 cells in the liver"
